Laboratory results as given in ChEMBL document CHEMBL4354800, “Amphiphilic nebramine-based hybrids Rescue legacy antibiotics from intrinsic resistance in multidrug-resistant Gram-negative bacilli” (Eur J Med Chem, 2019).
Activity calls are given as the source filed them. No cut-off for these calls is given here.

Tests used:
Pseudomonas aeruginosa [1] = experiment: Potentiation of moxifloxacin-induced antibacterial activity against MDR/XDR Pseudomonas aeruginosa isolate 91433 devoid of GyrA T83I mutant assessed as fold reduction in moxifloxacin MIC at 9 uM incubated for 18 hrs by broth microdilution method; assay type: functional
Method in brief: (§1)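 CLSI broth microdilution. Overnight cultures were set to 0.5 McFarland in saline, diluted 1:50 in Mueller-Hinton broth to a final 5 × 10^5 CFU/mL, and incubated 18 h at 37 °C against 2-fold antibiotic dilutions. A fixed adjuvant level was present throughout. MIC = lowest concentration with no visible turbidity, confirmed at 590 nm. Potentiation = fold drop in antibiotic MIC versus antibiotic alone.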

Pseudomonas aeruginosa [2] = experiment: Potentiation of rifampicin-induced antibacterial activity against MDR/XDR Pseudomonas aeruginosa isolate 101885 harboring GyrA T83I mutant assessed as fold reduction in rifampicin MIC at 9 uM incubated for 18 hrs by broth microdilution method; assay type: functional; method in brief: as §1
Pseudomonas aeruginosa [3] = experiment: Potentiation of ciprofloxacin-induced antibacterial activity against MDR/XDR Pseudomonas aeruginosa isolate PA262-101856 harboring GyrA T83I mutant assessed as fold reduction in ciprofloxacin MIC at 9 uM incubated for 18 hrs by broth microdilution method; assay type: functional
Pseudomonas aeruginosa [4] = experiment: Potentiation of minocycline-induced antibacterial activity against MDR/XDR Pseudomonas aeruginosa isolate 101243 devoid of GyrA T83I mutant assessed as fold reduction in minocycline MIC at 9 uM incubated for 18 hrs by broth microdilution method; assay type: functional
Pseudomonas aeruginosa [5] = experiment: Potentiation of minocycline-induced antibacterial activity against MDR/XDR Pseudomonas aeruginosa isolate PA259-96918 harboring GyrA T83I mutant assessed as fold reduction in minocycline MIC at 9 uM incubated for 18 hrs by broth microdilution method; assay type: functional
Pseudomonas aeruginosa [6] = experiment: Antimicrobial activity against XDR Pseudomonas aeruginosa isolate PA264 infected in Galleria mellonella larvae assessed as survival rate at 50 mg/kg co-administered with 50 mg/kg rifampicin at 2 hrs post-inoculation measured after 24 hrs relative to control; assay type: functional
Method in brief: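 G. mellonella larvae were injected with ~5 CFU of P. aeruginosa PA264 (10 µL of 5 × 10^2 CFU/mL in PBS) and held 2 h at 37 °C. A single 10 µL injection followed: monotherapy or rifampicin + compound (25+25, 50+50 or 75+75 mg/kg), with PBS as control. Larvae kept at 37 °C were scored every 6 h to 24 h; dead = no response to touch. n = 30 (two runs of 15); Kaplan-Meier.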

Pseudomonas aeruginosa [7] = experiment: Potentiation of rifampicin-induced bactericidal activity in MDR/XDR Pseudomonas aeruginosa isolate PA259-96918 harboring GyrA T83I mutant assessed as complete eradication of bacteria at 4 ug/ml incubated for 4 hrs in presence of 1 to 4 ug/ml rifampicin by time kill curve assay; assay type: functional
Method in brief: (§2)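 Time-kill assay against XDR P. aeruginosa PA259. Overnight culture adjusted to 0.5 McFarland in saline, diluted 1:50 in LB. Incubated at 37 °C for 24 h with rifampicin and adjuvant, alone or combined at various concentrations. Aliquots taken at intervals, serially diluted in PBS and plated on LB agar. Colonies counted after 20 h at 37 °C. Untreated cells as control.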

Escherichia coli [8] = experiment: Antimicrobial activity against Escherichia coli 107115 incubated for 18 hrs by broth dilution method; assay type: functional; conditions: Escherichia coli, 107115, 18 h
Method in brief: (§3)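 Broth microdilution per CLSI: overnight cultures set to 0.5 McFarland in saline, diluted 1:50 in Mueller-Hinton broth to a final 5 × 10^5 CFU/mL, added to 2-fold serial dilutions, incubated 18 h at 37 °C; MIC is the lowest concentration without visible turbidity, confirmed at 590 nm.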

Escherichia coli [9] = experiment: Potentiation of rifampicin-induced antibacterial activity against Escherichia coli 94474 assessed as fold reduction in rifampicin MIC at 4.1 uM incubated for 18 hrs by broth dilution method; assay type: functional; method in brief: as §1
Pseudomonas aeruginosa [10] = experiment: Potentiation of rifampicin-induced bactericidal activity in MDR/XDR Pseudomonas aeruginosa isolate PA259-96918 harboring GyrA T83I mutant assessed as decrease in viable bacterial count at 1 ug/ml incubated for 8 hrs in presence of 1 ug/ml rifampicin by time kill curve assay; assay type: functional, organism-based; method in brief: as §2
Pseudomonas aeruginosa [11] = experiment: Synergistic antibacterial activity against MDR/XDR Pseudomonas aeruginosa isolate PA264-104354 harboring GyrA T83I mutant assessed as fractional inhibitory concentration index in presence of ciprofloxacin incubated for 18 hrs by broth microdilution method; assay type: functional
Method in brief: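 Checkerboard synergy assay. Antibiotic and adjuvant in twofold dilutions in Mueller-Hinton broth. Inoculum 5 × 10^5 CFU/mL from a 0.5 McFarland suspension, 18 h at 37 °C, MIC read by turbidity and confirmed at 590 nm. FIC = MIC in combination / MIC alone for each agent, FICI = sum. Interpreted as ≤0.5 synergy, 0.5–4 no interaction, >4 antagonism.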

Pseudomonas aeruginosa [12] = experiment: Potentiation of minocycline-induced antimicrobial activity against MDR/XDR Pseudomonas aeruginosa isolate 101243 devoid of GyrA Thr83Ile mutant assessed as minocycline MIC50 incubated for 18 hrs by broth microdilution method (reference value: 16 microg/ml); assay type: functional; conditions: isolate 101243, 18 h
Acinetobacter baumannii [13] = experiment: Synergistic antibacterial activity against multidrug-resistant Acinetobacter baumannii AB031 assessed as fractional inhibitory concentration index in presence of minocycline incubated for 18 hrs by broth dilution method; assay type: functional
Acinetobacter baumannii [14] = experiment: Antimicrobial activity against multidrug-resistant Acinetobacter baumannii AB030 incubated for 18 hrs by broth dilution method; assay type: functional; conditions: AB030, 18 h; method in brief: as §3
Klebsiella pneumoniae = experiment: Potentiation of rifampicin-induced antibacterial activity against Klebsiella pneumoniae 116381 assessed as fold reduction in rifampicin MIC at 7.5 uM incubated for 18 hrs by broth dilution method; assay type: functional
Method in brief: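 Antibiotic MIC determined by CLSI broth microdilution (MHB, 5 × 10^5 CFU/mL, 18 h, 37 °C), once alone and once with a fixed concentration of the adjuvant. Potentiation is the ratio of the antibiotic MIC alone to its MIC in the presence of the adjuvant.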

Pseudomonas aeruginosa [15] = experiment: Potentiation of minocycline-induced antibacterial activity against MDR/XDR Pseudomonas aeruginosa isolate 91433 devoid of GyrA T83I mutant assessed as fold reduction in minocycline MIC at 7.5 uM incubated for 18 hrs by broth microdilution method; assay type: functional
Pseudomonas aeruginosa [16] = experiment: Potentiation of minocycline-induced bactericidal activity in Pseudomonas aeruginosa PAO1 at 0.5 times MIC incubated for 24 hrs in presence of 4 ug/ml minocycline by time kill curve assay relative to control; assay type: functional
Method in brief: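 Time-kill. An overnight PAO1 culture was adjusted to 0.5 McFarland in saline and diluted 1:50 in LB. Cells were exposed to the adjuvant at ½× MIC plus fixed minocycline for 24 h at 37 °C. Aliquots taken at intervals were serially diluted in PBS and plated on LB agar; colonies were counted after 20 h at 37 °C. Controls were untreated cells and colistin at 4× MIC.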

Acinetobacter baumannii [17] = experiment: Synergistic antibacterial activity against multidrug-resistant Acinetobacter baumannii AB027 assessed as fractional inhibitory concentration index in presence of rifampicin incubated for 18 hrs by broth dilution method; assay type: functional

Structure (SMILES): Cl.Cl.Cl.Cl.Cl.Cl.NC[C@H]1O[C@H](O[C@H]2[C@H](OCCCCCCCCCCN3CCN(Cc4cccc5ccccc45)CC3)[C@@H](O)[C@H](N)C[C@@H]2N)[C@H](N)C[C@@H]1O
- fold change (FC) (Pseudomonas aeruginosa [1]): 8
- fold change (FC) (Pseudomonas aeruginosa [2]): 128
- fold change (FC) (Pseudomonas aeruginosa [3]): 8
- fold change (FC) (Pseudomonas aeruginosa [4]): 8
- fold change (FC) (Pseudomonas aeruginosa [5]): 64

Structure (SMILES): Cl.Cl.Cl.Cl.Cl.NC[C@H]1O[C@H](O[C@H]2[C@H](OCCCCCCCCCCCCN3CCN(c4cc5c(cc4F)c(=O)c(C(=O)O)cn5C4CC4)CC3)[C@@H](O)[C@H](N)C[C@@H]2N)[C@H](N)C[C@@H]1O
- survival at 50 mg/kg (Pseudomonas aeruginosa [6]): 33%
- Activity (Pseudomonas aeruginosa [7]): 100%
- MIC (Escherichia coli [8]): 32 µg/mL
- fold change (FC) (Escherichia coli [9]): 256
- Activity (Pseudomonas aeruginosa [10]): Active

Structure (SMILES): COc1c(N2C[C@@H]3CCCN(CCCCCCCCCCCCO[C@@H]4[C@@H](O)[C@H](N)C[C@H](N)[C@H]4O[C@H]4O[C@H](CN)[C@@H](O)C[C@H]4N)[C@@H]3C2)c(F)cc2c(=O)c(C(=O)O)cn(C3CC3)c12.Cl.Cl.Cl.Cl.Cl
- fractional inhibitory concentration index (FICI) (Pseudomonas aeruginosa [11]): 0.16
- MIC50 (Pseudomonas aeruginosa [12]): 0.5 µg/mL
- fractional inhibitory concentration index (FICI) (Acinetobacter baumannii [13]): >1
- MIC (Acinetobacter baumannii [14]): > 16 µg/mL
- fold change (FC) (Klebsiella pneumoniae): >=1024
- fold change (FC) (Pseudomonas aeruginosa [15]): 32
- Activity (Pseudomonas aeruginosa [16]): 100%
- fractional inhibitory concentration index (FICI) (Acinetobacter baumannii [17]): 0.031 - 0.047
